pIC50: −log10 of the molar value.
Key:
[1] = target: T1, Amine oxidase [flavin-containing] B (Homo sapiens, UniProt P27338); test: Inhibition of human MAO-B at 5 uM after repeated washing
T1 sequence (P27338 whole entry): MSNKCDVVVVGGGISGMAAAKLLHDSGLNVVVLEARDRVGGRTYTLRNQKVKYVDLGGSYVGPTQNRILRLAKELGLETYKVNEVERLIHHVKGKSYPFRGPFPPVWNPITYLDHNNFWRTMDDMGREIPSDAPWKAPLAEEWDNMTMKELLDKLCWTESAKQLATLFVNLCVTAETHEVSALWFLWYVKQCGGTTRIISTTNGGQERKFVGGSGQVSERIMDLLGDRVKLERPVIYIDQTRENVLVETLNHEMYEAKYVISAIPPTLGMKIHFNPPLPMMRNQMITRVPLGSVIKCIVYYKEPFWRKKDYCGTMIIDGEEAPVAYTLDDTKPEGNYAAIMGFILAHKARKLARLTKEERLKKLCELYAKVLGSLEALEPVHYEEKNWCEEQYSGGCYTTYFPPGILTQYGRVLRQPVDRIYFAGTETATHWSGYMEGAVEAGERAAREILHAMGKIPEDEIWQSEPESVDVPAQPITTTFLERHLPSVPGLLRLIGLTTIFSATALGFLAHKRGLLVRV

[2] = target: T1, Amine oxidase [flavin-containing] B; test: Inhibition of human MAO-B at 5 uM before washing
[3] = target: T1, Amine oxidase [flavin-containing] B
[4] = target: T2, Amine oxidase [flavin-containing] A (Homo sapiens, UniProt P21397); test: Inhibition of human recombinant MAO-A assessed as hydrogen peroxide production at 20 uM
T2 sequence (P21397 whole entry): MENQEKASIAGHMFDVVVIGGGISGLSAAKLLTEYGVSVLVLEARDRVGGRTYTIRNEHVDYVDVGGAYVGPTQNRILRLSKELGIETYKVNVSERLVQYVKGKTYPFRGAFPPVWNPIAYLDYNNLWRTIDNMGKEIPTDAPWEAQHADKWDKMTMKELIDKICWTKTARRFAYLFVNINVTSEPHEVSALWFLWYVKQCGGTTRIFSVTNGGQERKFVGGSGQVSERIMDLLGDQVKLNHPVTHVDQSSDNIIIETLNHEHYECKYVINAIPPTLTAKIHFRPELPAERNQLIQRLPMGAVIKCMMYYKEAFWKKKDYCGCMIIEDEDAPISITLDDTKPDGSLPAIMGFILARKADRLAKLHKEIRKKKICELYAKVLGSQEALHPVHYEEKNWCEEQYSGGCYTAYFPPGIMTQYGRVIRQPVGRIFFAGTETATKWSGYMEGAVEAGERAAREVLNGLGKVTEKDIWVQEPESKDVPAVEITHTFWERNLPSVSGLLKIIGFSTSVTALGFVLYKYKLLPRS
Method in brief: (§1)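 Recombinant hMAO-A or hMAO-B microsomes came from baculovirus-infected BTI-TN-5B1-4 insect cells. Enzyme was set to 165 pmol p-tyramine/min (A 1.1 µg, B 7.5 µg protein). It was preincubated with compound in 0.05 M sodium phosphate, pH 7.4, for 15 min at 37 °C. Final 200 µM Amplex Red, 1 U/mL HRP and 1 mM p-tyramine started the reaction. H2O2 was read as resorufin fluorescence (ex 545/em 590 nm) over 15 min at 37 °C against vehicle controls.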

Homo sapiens = species on record: Homo sapiens; test: Selectivity index, ratio of inhibition of human recombinant MAO-A at 20 uM or 50 uM to IC50 for human recombinant MAO-B
[5] = target: T1, Amine oxidase [flavin-containing] B; test: Inhibition of human recombinant MAO-B assessed as hydrogen peroxide production at 20 uM
[6] = target: T1, Amine oxidase [flavin-containing] B; test: Inhibition of human recombinant MAO-B assessed as hydrogen peroxide production at 1 mM
Method in brief: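 Microsomal recombinant hMAO-B (baculovirus-infected BTI-TN-5B1-4 insect cells; 7.5 µg protein) preincubated with drug in 0.05 M sodium phosphate, pH 7.4, 15 min, 37 °C. Started with (final) 200 µM Amplex Red, 1 U/mL horseradish peroxidase, 1 mM p-tyramine. H2O2 read as resorufin fluorescence (ex 545/em 590 nm) over 15 min at 37 °C. Vehicle controls; five experiments.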

[7] = target: T1, Amine oxidase [flavin-containing] B; test: Inhibition of human MAO-B at 20 uM before washing
[8] = target: T1, Amine oxidase [flavin-containing] B; test: Inhibition of human MAO-B at 20 uM after repeated washing
[9] = target: T2, Amine oxidase [flavin-containing] A; test: Inhibition of human recombinant MAO-A assessed as hydrogen peroxide production at 50 uM; method in brief: as §1
[10] = target: T2, Amine oxidase [flavin-containing] A; test: Inhibition of human recombinant MAO-A assessed as hydrogen peroxide production at 1 mM
[11] = target: T2, Amine oxidase [flavin-containing] A; test: Inhibition of human recombinant MAO-A assessed as hydrogen peroxide production

SMILES | pIC50 [3] | IC50 [4] | Ratio IC50 (Homo sapiens) | further results
COc1ccc(C(=O)/C=C/c2ccc(Cl)cc2)c(O)c1 | – | – | – | inhibition (INH) [1]: 60.26%; inhibition (INH) [2]: 59.13%
COc1ccc(C(=O)/C=C/c2ccc(OCc3ccccc3)cc2)cc1 | 6.35 | Not Active | > 44 | –
CC(C)=CCOc1ccc(C(=O)/C=C/c2ccc(OCc3ccccc3)cc2)c(O)c1 | – | Not Active | – | IC50 [5]: Not Active
O=C(NCCN1CCOCC1)c1ccc(Cl)cc1 [MOCLOBEMIDE] | – | – | – | IC50 [6]: Not Active
O=C(/C=C/c1ccc(OCc2ccccc2)cc1)c1ccc(F)cc1 | 6.30 | Not Active | > 40 | –
CC(C)=CCOc1ccc(C(=O)/C=C/c2ccc(C)cc2)c(O)c1 | 5.99 | Not Active | > 19 | –
CC(C)=CCOc1ccc(C(=O)/C=C/c2ccccc2)c(O)c1 [CORDOIN] | 4.73 | Not Active | > 1.1 | inhibition (INH) [7]: 54.32%; inhibition (INH) [8]: 58.51%
CS(=O)(=O)c1ccc(C(=O)/C=C/c2ccc(Cl)cc2)cc1 | 6.33 | Not Active | > 43 | –
O=C(/C=C/c1ccc(Cl)cc1)c1ccc(F)cc1O | 7.15 | – | > 704 | –
O=C(/C=C/c1ccc(Cl)cc1)c1ccc(O)cc1 | 7.51 | – | > 1610 | IC50 [9]: Not Active
C#CCN(C)[C@H](C)Cc1ccccc1 [SELEGILINE] | – | – | – | IC50 [10]: Not Active
COc1ccc(/C=C/C(=O)c2ccc(OCC=C(C)C)cc2O)cc1 | – | Not Active | – | IC50 [5]: Not Active
CC(C)=CCOc1ccc(C(=O)/C=C/c2ccc(Cl)cc2)c(O)c1 | 5.90 | Not Active | > 16 | –
C#CCN(C)CCCOc1ccc(Cl)cc1Cl [CLORGILINE] | – | – | – | IC50 [10]: Not Active
COc1ccc(C(=O)/C=C/c2ccc(Cl)cc2)cc1 | 7.27 | Not Active | > 370 | –
O=C(/C=C/c1ccccc1)c1ccccc1 [CHALCONE] | 5.85 | Not Active | > 14 | –
O=C(/C=C/c1ccc(Cl)cc1)c1ccc(O)cc1O | 8.29 | – | 971 | IC50 [10]: Not Active; inhibition (INH) [1]: 61.38%; inhibition (INH) [2]: 55.12%; pIC50 [11]: 5.31
O=C(/C=C/c1ccc(Cl)cc1)c1ccc(OCc2ccccc2)cc1 | – | Not Active | – | –
O=C(/C=C/c1ccc(Cl)cc1)c1ccccc1O | 6.80 | – | > 312 | IC50 [9]: Not Active

Reference: ChEMBL document CHEMBL1138489, “Chalcones: a valid scaffold for monoamine oxidases inhibitors” (J Med Chem, 2009)
